Source: PubChem BioAssay
A1 inh: caspase 3/7 activation in MEF A1-2A-BIM cells, primary screen, A1 inhibitor project, cell-based, luminescence, HTS | Caspase-Glo 3/7 luminescence, 3 h; percent of clofoctol response, vehicle zero | caspase activation, % (concentration not given with the values) | 0.066% of 330,000 active;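 active means over half of replicate activation scores above 10%, or exactly half above 10 with the replicate mean above 10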
MsrA inh: bovine MsrA enzyme inhibitors, primary screen, biochemical, absorbance, HTS; Methionine sulfoxide reductase A (Bos taurus); 0.75% of 360,000 active; AID 651718, 2012; inhibition, % at 15.5 µM; purified bovine MsrA, absorbance read-out;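 further: 0% = vehicle wells with enzyme and 100% = reference inhibitor wells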
MsrA act: bovine MsrA enzyme activators, primary screen, biochemical, absorbance, HTS. Methionine sulfoxide reductase A (Bos taurus). purified bovine MsrA, absorbance read-out. activation, % at 10.6 µM. 0.3% of 360,000 active. AID 602163, 2012; in the data active means activation above about 7.5%;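 further: 0% = vehicle and 100% = reference activator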
procasp7 counter: procaspase-7 activators, primary screen, counter-screen for procaspase-3 activator project, biochemical, absorbance, HTS, human | Caspase-7 (Homo sapiens), P55210 | recombinant procaspase-7, Ac-DEVD-pNA absorbance 405 nm; D23A/D198A/D206A triple mutant, cannot self-cleave; scale: DMSO 0, 5 µM enzyme 100 | activation, % at 8.5 µM | 0.093% of 330,000 active | AID 463210, 2010;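 active means percent activation above the screen-wide mean plus 3 SD, cut at about 25% in these data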
Target sequence (P55210 whole entry D23A/D198A/D206A): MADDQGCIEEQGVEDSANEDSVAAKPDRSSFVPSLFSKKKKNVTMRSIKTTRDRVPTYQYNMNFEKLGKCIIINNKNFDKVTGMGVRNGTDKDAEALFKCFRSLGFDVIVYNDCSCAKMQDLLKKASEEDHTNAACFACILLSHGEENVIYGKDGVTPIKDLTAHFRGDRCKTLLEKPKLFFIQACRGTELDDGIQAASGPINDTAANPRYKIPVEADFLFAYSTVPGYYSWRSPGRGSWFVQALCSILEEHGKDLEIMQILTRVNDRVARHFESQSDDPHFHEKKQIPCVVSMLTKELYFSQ
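Test system: Procaspase-7 triple mutant (PC-7 D3A). Also added: Ac-DEVD-pNA substrate, 400 µM as added. Schedule: 1 h enzyme–compound preincubation and 2 h substrate reaction, both 25 °C. Signal: p-Nitroaniline absorbance at 405 nm, read at 0 and 120 min. Control set: low DMSO alone, high DMSO plus 5 µM PC-7.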
proCasp3 act: activators of human procaspase-3 D3A mutant, primary screen, biochemical, absorbance, PC-3 D3A mutant, single concentration | Caspase-3 (Homo sapiens), P42574 | recombinant procaspase-3 D3A, Ac-DEVD-pNA absorbance 405 nm | activation, % at 8.5 µM | 0.11% of 330,000 active | AID 463141, 2010;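 active means activation above the mean of all tested compounds plus 3 SD, cut at about 21% in these data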;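 further: 0% = DMSO alone and 100% = DMSO wells spiked with extra 5 µM PC-3 D3A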
Target sequence (P42574 whole entry D9A/D28A/D175A): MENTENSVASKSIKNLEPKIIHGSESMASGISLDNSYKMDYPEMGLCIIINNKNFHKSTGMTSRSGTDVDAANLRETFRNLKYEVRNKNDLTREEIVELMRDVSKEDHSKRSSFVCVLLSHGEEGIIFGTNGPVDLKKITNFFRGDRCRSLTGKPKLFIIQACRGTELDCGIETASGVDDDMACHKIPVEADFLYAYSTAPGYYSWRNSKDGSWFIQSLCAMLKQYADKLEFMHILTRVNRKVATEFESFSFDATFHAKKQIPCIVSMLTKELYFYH
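Assay system: Procaspase-3 D3A mutant, all three cleavage aspartates alanine. Buffer or medium: Zinc-free HEPES saline buffer with Triton X-100. Times: 1 h compound preincubation, 2 h substrate hydrolysis at 25 °C. Measured by: 405 nm absorbance of p-nitroaniline, reads at 0 and 120 min. Read-out basis: percent activation relative to control range. Replicates: singlicate.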
MsrA act confirm: bovine MsrA activators, retest, confirmation, biochemical, absorbance, HTS | shares compounds with MsrA act | purified bovine MsrA, absorbance read-out | activation, % at 10.6 µM | 12% of 1,000 active | AID 602270, 2012; in the data active means activation above about 4%;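 further: enzyme coupled to thioredoxin and thioredoxin reductase with NADPH; 0% = vehicle wells and 100% = reference activator wells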
MsrA conf: bovine MsrA inhibitors, retest, confirmation, biochemical, absorbance, HTS; shares compounds with MsrA inh; purified bovine MsrA, absorbance read-out; inhibition, % at 15.5 µM; 41% of 2,300 active;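 further: coupled to thioredoxin reductase with NADPH and selenocystamine and DMSO as substrate; 0% = vehicle only and 100% = full effect of reference inhibitor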
Active calls of the source: *; nt = not tested or not shown. A selection: hits, their analogues and other compounds. The true share with any hit is near 1.2%. Unless noted, no stated cut-off is given here; in the data, active means inhibition above about 4.5%; inactive means the rest.

SMILES	A1 inh	MsrA inh	MsrA act	procasp7 counter	proCasp3 act	MsrA act confirm	others
COc1cc(-c2csc(C)n2)ccc1O	1	-2	-3	1	-6	nt
CCNC(=O)N1CCN(c2ccc(N3CCN(C(=O)NCC)[C@@H](C)C3)c(C)c2)[C@H](C)C1	nt	2	nt	nt	nt	nt
CCOC(=O)c1ccc(-n2ccnc2)c(NC(=O)c2ccc(Cl)cc2)c1	0	-1	8.1*	1	-3	1
CC(=O)c1ccc(NC(=O)c2ccc([N+](=O)[O-])o2)cc1	-2	11*	9.1*	nt	nt	2	MsrA conf=5.7*
Cc1cc(C)n2nc(N)c(N=Nc3ccc4c(c3)OCO4)c2n1	-9	0	-2	1	-9	nt
CCc1nnc(N/N=C/c2cccs2)n1N	0	2	8.1*	-13	-9	-2
C=CCn1cccc(C(=O)Nc2ccc(Cl)cc2)c1=O	-1	2	7.8*	1	-1	-4
CC(C)(C)NC(=S)NNC(=O)[C@H]1C[C@@H]1c1ccccc1	-2	-1	8.5*	12	-1	-1
CCCCn1nnnc1C(c1cc2ccccc2o1)N1CCCC1 (configuration not stated)	nt	0	11*	nt	nt	-1
CN(C)CCNC(=O)c1cccc(-c2cnc3c(NC=O)cc(-c4ccc(S(C)(=O)=O)cc4)cn23)c1	nt	1	8.0*	nt	nt	0
Nc1oc2ccccc2c1C(=O)Cc1ccccc1O[C@@H]1O[C@H](CO)[C@@H](O)[C@H](O)[C@H]1O	2	0	13*	-12	14	2
CCCCOCC1CN(CCCC)S(=O)(=O)c2c(cccc2Sc2ccc(SC)cc2)O1 (configuration not stated)	nt	1	nt	nt	nt	nt
COc1ccc(/C=N/Nc2nncn2N)cc1Br	0	0	25*	-29	-11	2
COC(=O)c1[nH]c2c(c1C)C(=O)CC(c1cc(OC)ccc1OC)C2 (configuration not stated)	0	-1	9.9*	14	-2	0
CC(Oc1ccccc1Cl)C(=O)N1CCOCC1 (configuration not stated)	0	0	11*	16	2	-2
CS(=O)(=O)Nc1ccc(C(=O)NCCSCc2c(F)cccc2Cl)cc1	-1	-1	8.3*	6	0	1
O=C(c1ccc([N+](=O)[O-])o1)N1CCc2ccccc21	-4	3	10*	7	-3	2
C/C(CC(=O)NC12CC3CC(CC(C3)C1)C2)=N\NC(=O)c1cnccn1	0	1	14*	1	3	-1
C[C@H]1CN(c2ccc(N3CCNC[C@@H]3C)cc2C#N)CCN1Cc1ccccc1	nt	0	nt	nt	nt	nt
COc1ccc2nc(-c3ccc(N)cc3)[nH]c2c1	0	4	-4	-2	-1	nt
CN(C)C(=O)c1cccc(-c2cc(NC=O)c3ncc(-c4ccc(F)c(Cl)c4)n3c2)c1	nt	1	9.3*	nt	nt	1
COC(=O)C1=C(C)N(C)C(=NCC2CC2)NC1CCc1ccccc1 (configuration not stated)	nt	-1	nt	nt	nt	nt
CCc1nc2c(OCc3cc(Cl)cc(Cl)c3)cccn2c1N(C)C(=O)c1cccc(OC)c1	nt	0	1	nt	nt	nt
COc1cccc(OCC(O)CNC(=O)c2oc3ccc(C)cc3c2C)c1 (configuration not stated)	0	0	9.5*	6	1	-2
Cc1c(CCC(=O)NCCCn2ccnc2)c(=O)oc2c(C)c3oc4c(c3cc12)CCCC4	0	nt	1	-6	5	nt
SMILES	A1 inh	MsrA inh	MsrA act	procasp7 counter	proCasp3 act	MsrA act confirm	others
CCc1nnc(N/N=C\c2ccc(OC(C)=O)c(OC)c2)n1N	0	1	12*	-3	-12	-2
CC(C)c1ccc(C(=O)CSc2ncn[nH]2)cc1	-1	-1	14*	-30	-13	-2
O=C(O)c1ccccc1C(=O)Nc1nccs1	-1	1	-1	0	8	nt
COc1ccccc1CNC(=O)C(=O)NCC1CCCO1 (configuration not stated)	0	0	-5	4	-1	nt
O=C(NCc1ccccc1)[C@@H]1CCCN1C(=O)[C@H]1CCCN1C(=O)c1cccc2ccccc12	nt	0	nt	nt	nt	nt
Cc1ccc(-n2ccc(=O)c(C(=O)Nc3ccc(S(=O)(=O)Nc4nccc(C)n4)cc3)n2)cc1	0	2	-6	-2	9	nt
COc1cc(C[C@@H]2C(=O)OC[C@H]2Cc2ccc(OC)c(OC)c2)ccc1O	-1	0	11*	1	10	-1
Cc1cc(C)nc(NS(=O)(=O)c2ccc(NC(=O)c3nn(-c4ccccc4)ccc3=O)cc2)n1	-1	0	14*	8	-6	-4
COC(=O)Nc1nnc(COc2ccccc2)s1	0	0	8.9*	0	1	-2
C[C@H]1[C@H](c2ccccc2)Oc2cccc(NCCc3ccccc3)c2S(=O)(=O)N1Cc1cccc(F)c1	nt	0	nt	nt	nt	nt
Cc1cc(C(=O)O)ccc1-c1ccc(/C=N/n2cnnc2)o1	0	9.2*	8.4*	nt	nt	-6	MsrA conf=6.5*
COCCN1C(=O)[C@H]2C[C@@]13O[C@H](c1ccccn1)N=C3CC1c3ccccc3C[C@@]12C (some centres not stated)	nt	1	nt	nt	nt	nt
CCOC(=O)C1=CN(Cc2cccc(F)c2)S(=O)(=O)NC1CCc1ccccc1 (configuration not stated)	nt	-1	1	-4	-2	nt
C=CCn1c(COc2ccc(Cl)cc2)nnc1SCC(=O)NCC(=O)OCC	-1	1	8.2*	6	4	0
CC(=O)Nc1cc2c(cc1Br)-c1ccccc1C2	nt	-1	-1	nt	nt	nt
C[C@H](O)[C@@H]1C(=O)N2CCc3c([nH]c4ccccc34)[C@@H]2C[C@@H]1N(C)Cc1ccc(Cl)cc1	nt	0	7.8*	nt	nt	-1
CC(C)CN(CCCNC(=O)CC1Oc2ccccc2NC1=O)CC(C)C (configuration not stated)	0	-1	8.6*	-1	-6	0
COc1ccccc1CC(=O)NCC1CCCO1 (configuration not stated)	1	0	8.4*	6	3	0
COC(=O)C1(F)C(=O)NC(=O)NC1OC (configuration not stated)	nt	0	nt	nt	nt	nt
Cc1cc(=O)[nH]c(N/N=C/c2cccc([N+](=O)[O-])c2)n1	-1	1	nt	8	1	nt
N#Cc1cn(CC(=O)N2CCCc3ccccc32)c2ccccc12	-1	1	8.1*	2	4	1
